Laboratory results reported in ChEMBL document CHEMBL1132647, “Synthesis, calcium mobilizing, and physicochemical properties of D-chiro-inositol 1,3,4,6-tetrakisphosphate, a novel and potent ligand at the D-myo-inositol 1,4,5-trisphosphate receptor” (J Med Chem, 1999).
Values joined by “and” are separate entries in the source; they are usually repeats but may differ in a detail not shown here. Equal values may be shown once.

What was measured:
RBL-1 = experiment: Steady-State [Ca2+] Release from Saponin-Permeabilized RBL Cell Lines; assay type: functional, cell-based, Rattus norvegicus
L15 = experiment: Steady-State [Ca2+] Release from Saponin-Permeabilized L15 Cell Lines
Lvec = experiment: Steady-State [Ca2+] Release from Saponin-Permeabilized Lvec Cell Lines; assay type: functional, cell-based
How it was run: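 ⁴⁵Ca²⁺ release end point assay at 22 °C in saponin-permeabilized L15 cells (mouse L fibroblasts overexpressing type 1 InsP₃R about 8-fold) or Lvec vector-control cells. Stores were loaded with ⁴⁵Ca²⁺ in ATP-dependent fashion to steady state (about 15 min). Buffer was 120 mM KCl, 2 mM KH₂PO₄, 5 mM succinate, 20 mM Hepes, 2 mM ATP and 2.4 mM MgCl₂, at pH 7.2, with free Ca²⁺ set to 80–150 nM with EGTA. Retained ⁴⁵Ca²⁺ was counted by scintillation. 100% was the release by 10 µM Ins(1,4,5)P₃. EC50 and Hill slope came from curve fitting. At least four experiments in duplicate, mean ± SEM.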

SH-SY5Y = experiment: Steady-State [Ca2+] Release from Saponin-Permeabilized SH-SY5Y cell line.; assay type: functional, cell-based, Homo sapiens
[1] = Hill slope by computer-assisted curve fitting.
[2] = Hill slope by computer-assisted curve fitting
[3] = molecular target: Inositol 1,4,5-trisphosphate receptor (Homo sapiens, UniProt Q14571+Q14573+Q14643); experiment: The compound was tested for inhibitory activity against Inositol 1,4,5-trisphosphate receptor in L15 cell line; assay type: cell-based
How it was run: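 Incubation was 30 min at 4 °C with EGTA. Bound and free ligand were separated by vacuum filtration through glass fiber filters and counted by scintillation. IC50 and Hill slope came from computer curve fitting. At least three experiments in duplicate, mean ± SEM.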

| EC50 (RBL-1) [µM] | EC50 (L15) [nM] | EC50 (SH-SY5Y) [nM] | SMILES | other results |
| --- | --- | --- | --- | --- |
| 4.3 | 740 | – | O=P(O)(O)O[C@@H]1[C@H](O)[C@H](O)[C@@H](OP(=O)(O)O)[C@H](OP(=O)(O)O)[C@H]1O (stereo in doubt; 5) [INS(1,4,5)P3] | – |
| 0.17 | 123 | 51.6 | O=P(O)(O)O[C@@H]1[C@H](O)[C@H](O)[C@@H](OP(=O)(O)O)[C@H](OP(=O)(O)O)[C@H]1O (stereo in doubt; 1) [INS(1,4,5)P3] | EC50 (Lvec): 247 nM |
| – | – | – | O=P(O)(O)O[C@@H]1[C@H](O)[C@H](O)[C@@H](OP(=O)(O)O)[C@H](OP(=O)(O)O)[C@H]1O (stereo in doubt; 1) | Hill coefficient [1]: 1; Hill coefficient [2]: 0.96 and 1.17 |
| 4.2 | – | 171 | O=P(O)(O)O[C@@H]1[C@H](O)[C@H](O)[C@@H](OP(=O)(O)O)[C@H](OP(=O)(O)O)[C@H]1O (stereo in doubt) [INS(1,4,5)P3] | – |
| – | – | – | O=P(O)(O)OC1C(O)C(OP(=O)(O)O)C(OP(=O)(O)O)C(O)C1OP(=O)(O)O (stereo unspecified) | IC50 [3]: 172 nM |
